Activity calls are given as the source filed them. No rule for the calls is given here.
Assays:
[1] = Cytotoxicity against human HuH7 cells infected with Hepatitis C virus subtype 1b; assay type: cell-based, Huh-7
HepG2 = assay: Antiproliferative activity against human HepG2 cells after 72 hrs by XTT assay; assay type: functional, cell-based; details: HepG2, 72 h
[2] = Cytotoxicity against human HuH7 cells infected with Hepatitis C virus subtype 2a; assay type: cell-based, Huh-7
CCRF-CEM = assay: Cytostatic activity against human CCRF-CEM cells after 72 hrs by MTT assay; assay type: functional, cell-based
How it was run: (§1)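 IC50 is the concentration that cuts cell growth by 50%, read by quantitative metabolic MTT staining after a 3-day treatment. The resistant sublines were made by raising the concentration of the cytotoxic drug step by step. CEM-DNR-bulk (daunorubicin-selected) stably overexpresses mrp-1. K562-TAX (paclitaxel-selected) expresses only mdr-1. HCT116p53−/− carries null p53 alleles. BJ and MRC-5 are nonmalignant fibroblasts.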

Pseudomonas aeruginosa [3] = assay: Antibacterial activity against multi-resistant Pseudomonas aeruginosa A/16575 after 24 hrs; assay type: functional, organism-based
Candida tropicalis = assay: Antifungal activity against Candida tropicalis after 48 hrs; assay type: functional, organism-based
A549 = assay: Cytostatic activity against human A549 cells after 72 hrs by MTT assay; assay type: functional, cell-based; details: A549, 72 h; how it was run: as §1
[4] = Antiproliferative activity against human HeLaS3 cells after 72 hrs by XTT assay; assay type: functional, cell-based; details: HeLa S3, 72 h
How it was run: (§2)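 Antiproliferative test on HL-60 promyelocytic leukemia and HeLa S3 cervical carcinoma cells growing in liquid suspension.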

[5] = Cytostatic activity against human CEM-DNR-bulk cells after 72 hrs by MTT assay; assay type: functional, cell-based; how it was run: as §1
Pichia kudriavzevii = assay: Antifungal activity against Candida crusei after 48 hrs; assay type: functional, organism-based
Staphylococcus aureus [6] = assay: Antibacterial activity against methicillin-resistant Staphylococcus aureus MRSA 4591 after 24 hrs; assay type: functional, organism-based
Hepatitis C virus [7] = assay: Antiviral activity against Hepatitis C virus subtype 2a infected in human HuH7 cells; assay type: functional, organism-based, Hepacivirus hominis; details: genotype 2a, Huh-7
Escherichia coli [8] = assay: Antibacterial activity against multi-resistant Escherichia coli C/16702 after 24 hrs; assay type: functional, organism-based
HL-60 = assay: Antiproliferative activity against human HL60 cells after 72 hrs by XTT assay; assay type: functional, cell-based; details: HL-60, 72 h; how it was run: as §2
Pseudomonas aeruginosa [9] = assay: Antibacterial activity against Pseudomonas aeruginosa CCM 3955 after 24 hrs; assay type: functional, organism-based
Enterococcus faecalis = assay: Antibacterial activity against Enterococcus faecalis CCM 4224 after 24 hrs; assay type: functional, organism-based
HCT-116 [10] = assay: Cytostatic activity against p53-deficient human HCT116 cells after 72 hrs by MTT assay; assay type: functional, cell-based; details: HCT-116, 72 h; how it was run: as §1
Staphylococcus aureus [11] = assay: Antibacterial activity against Staphylococcus aureus CCM 3953 after 24 hrs; assay type: functional, organism-based
MRC5 = assay: Cytostatic activity against human MRC5 cells after 72 hrs by MTT assay; assay type: ADME, cell-based; details: MRC5, 72 h; how it was run: as §1
BJ = assay: Cytostatic activity against human BJ cells after 72 hrs by MTT assay; assay type: ADME, cell-based; how it was run: as §1
Candida albicans = assay: Antifungal activity against Candida albicans after 48 hrs; assay type: functional, organism-based
[12] = system: Staphylococcus haemolyticus; assay: Antibacterial activity against methicillin-resistant Staphylococcus haemolyticus A/16568 after 24 hrs; assay type: functional, organism-based
K562 [13] = assay: Cytostatic activity against human K562 cells after 72 hrs by MTT assay; assay type: functional, cell-based; details: K562, 72 h; how it was run: as §1
K562 [14] = assay: Cytostatic activity against paclitaxel-resistant human K562 cells after 72 hrs by MTT assay; assay type: functional, cell-based; details: K562, 72 h; how it was run: as §1
Hepatitis C virus [15] = assay: Antiviral activity against Hepatitis C virus subtype 1b infected in human HuH7 cells; assay type: functional, organism-based, Hepacivirus hominis; details: genotype 1b, Huh-7
Escherichia coli [16] = assay: Antibacterial activity against Escherichia coli CCM 3954 after 24 hrs; assay type: functional, organism-based
Candida parapsilosis = assay: Antifungal activity against Candida parapsilosis after 48 hrs; assay type: functional, organism-based
HCT-116 [17] = assay: Cytostatic activity against human HCT116 cells after 72 hrs by MTT assay; assay type: functional, cell-based; details: HCT-116, 72 h; how it was run: as §1

| SMILES | CC50 [1] | IC50 (HepG2) | CC50 [2] | IC50 (CCRF-CEM) | Activity (Pseudomonas aeruginosa [3]) | Activity (Candida tropicalis) | IC50 (A549) | IC50 [4] | IC50 [5] | Activity (Pichia kudriavzevii) | Activity (Staphylococcus aureus [6]) | EC50 (Hepatitis C virus [7]) | Activity (Escherichia coli [8]) | IC50 (HL-60) | Activity (Pseudomonas aeruginosa [9]) | Activity (Enterococcus faecalis) | IC50 (HCT-116 [10]) | Activity (Staphylococcus aureus [11]) | IC50 (MRC5) | IC50 (BJ) | also measured |
| --- | --- | --- | --- | --- | --- | --- | --- | --- | --- | --- | --- | --- | --- | --- | --- | --- | --- | --- | --- | --- | --- |
| Cc1nc(N)c2ccn([C@@H]3O[C@H](CO)[C@@H](O)[C@H]3O)c2n1 | > 44 µM | > 20 µM | > 44 µM | > 20 µM | inactive | inactive | > 100 µM | > 20 µM | > 20 µM | inactive | inactive | > 44 µM | inactive | > 20 µM | inactive | inactive | > 20 µM | inactive | > 100 µM | > 100 µM | Activity (Candida albicans): inactive; Activity [12]: inactive; IC50 (K562 [13]): > 20 µM; IC50 (K562 [14]): > 20 µM; EC50 (Hepatitis C virus [15]): > 44 µM; Activity (Escherichia coli [16]): inactive; Activity (Candida parapsilosis): inactive; IC50 (HCT-116 [17]): > 20 µM |
| O=c1[nH]cnc2c1c(-c1cccs1)cn2[C@@H]1O[C@H](CO)[C@@H](O)[C@H]1O | > 44 µM | > 20 µM | > 44 µM | > 20 µM | inactive | inactive | > 20 µM | > 20 µM | > 20 µM | inactive | inactive | > 44 µM | inactive | > 20 µM | inactive | inactive | > 20 µM | inactive | > 100 µM | > 100 µM | Activity (Candida albicans): inactive; Activity [12]: inactive; IC50 (K562 [13]): > 20 µM; IC50 (K562 [14]): > 20 µM; EC50 (Hepatitis C virus [15]): > 44 µM; Activity (Escherichia coli [16]): inactive; Activity (Candida parapsilosis): inactive; IC50 (HCT-116 [17]): > 20 µM |
| O=c1[nH]cnc2c1c(-c1ccco1)cn2[C@@H]1O[C@H](CO)[C@@H](O)[C@H]1O | > 44 µM | > 15 µM | > 44 µM | > 20 µM | inactive | inactive | > 20 µM | 5.78 µM | > 20 µM | inactive | inactive | > 44 µM | inactive | 2.2 µM | inactive | inactive | > 20 µM | inactive | > 100 µM | > 100 µM | Activity (Candida albicans): inactive; Activity [12]: inactive; IC50 (K562 [13]): 15.5 µM; IC50 (K562 [14]): 17.8 µM; EC50 (Hepatitis C virus [15]): > 44 µM; Activity (Escherichia coli [16]): inactive; Activity (Candida parapsilosis): inactive; IC50 (HCT-116 [17]): 18.3 µM |
| CSc1ncnc2c1c(-c1ccoc1)cn2[C@@H]1O[C@H](CO)[C@@H](O)[C@H]1O | > 44 µM | > 15 µM | > 44 µM | 14.2 µM | inactive | inactive | 0.28 µM | 5.39 µM | > 20 µM | inactive | inactive | > 44 µM | inactive | 0.36 µM | inactive | inactive | 0.1 µM | inactive | > 100 µM | 98.8 µM | Activity (Candida albicans): inactive; Activity [12]: inactive; IC50 (K562 [13]): 0.06 µM; IC50 (K562 [14]): 3.25 µM; EC50 (Hepatitis C virus [15]): 4.72 µM; Activity (Escherichia coli [16]): inactive; Activity (Candida parapsilosis): inactive; IC50 (HCT-116 [17]): 0.04 µM |
| Nc1nc2c(c(-c3cc4ccccc4o3)cn2[C@@H]2O[C@H](CO)[C@@H](O)[C@H]2O)c(=O)[nH]1 | > 44 µM | > 20 µM | > 44 µM | > 20 µM | inactive | inactive | > 100 µM | > 20 µM | > 20 µM | inactive | inactive | > 44 µM | inactive | > 20 µM | inactive | inactive | > 100 µM | inactive | > 100 µM | > 100 µM | Activity (Candida albicans): inactive; Activity [12]: inactive; IC50 (K562 [13]): > 20 µM; IC50 (K562 [14]): > 20 µM; EC50 (Hepatitis C virus [15]): > 44 µM; Activity (Escherichia coli [16]): inactive; Activity (Candida parapsilosis): inactive; IC50 (HCT-116 [17]): > 100 µM |
| COc1nc(N)nc2c1c(-c1cc3ccccc3o1)cn2[C@@H]1O[C@H](CO)[C@@H](O)[C@H]1O | > 44 µM | > 20 µM | > 44 µM | 12.7 µM | inactive | inactive | > 20 µM | > 20 µM | 16.7 µM | inactive | inactive | 20.7 µM | inactive | > 20 µM | inactive | inactive | > 20 µM | inactive | 22.7 µM | 25.6 µM | Activity (Candida albicans): inactive; Activity [12]: inactive; IC50 (K562 [13]): 14.6 µM; IC50 (K562 [14]): 15.5 µM; EC50 (Hepatitis C virus [15]): 8.98 µM; Activity (Escherichia coli [16]): inactive; Activity (Candida parapsilosis): inactive; IC50 (HCT-116 [17]): > 20 µM |
| O=c1[nH]cnc2c1c(-c1cc3ccccc3o1)cn2[C@@H]1O[C@H](CO)[C@@H](O)[C@H]1O | > 44 µM | > 20 µM | > 44 µM | > 20 µM | inactive | inactive | > 20 µM | > 20 µM | > 20 µM | inactive | inactive | 17.4 µM | inactive | > 20 µM | inactive | inactive | > 20 µM | inactive | > 100 µM | 62.7 µM | Activity (Candida albicans): inactive; Activity [12]: inactive; IC50 (K562 [13]): > 20 µM; IC50 (K562 [14]): > 20 µM; EC50 (Hepatitis C virus [15]): 7.21 µM; Activity (Escherichia coli [16]): inactive; Activity (Candida parapsilosis): inactive; IC50 (HCT-116 [17]): > 20 µM |
| Nc1nc2c(c(-c3ccoc3)cn2[C@@H]2O[C@H](CO)[C@@H](O)[C@H]2O)c(=O)[nH]1 | > 44 µM | > 20 µM | > 44 µM | 17.9 µM | inactive | inactive | > 20 µM | 10.7 µM | 15 µM | inactive | inactive | 40.7 µM | inactive | > 15 µM | inactive | inactive | 17.6 µM | inactive | 86.1 µM | 21.5 µM | Activity (Candida albicans): inactive; Activity [12]: inactive; IC50 (K562 [13]): 19.6 µM; IC50 (K562 [14]): 12.5 µM; EC50 (Hepatitis C virus [15]): 25.7 µM; Activity (Escherichia coli [16]): inactive; Activity (Candida parapsilosis): inactive; IC50 (HCT-116 [17]): 14.2 µM |

Reference: ChEMBL document CHEMBL3124843, “Synthesis, cytostatic, antimicrobial, and anti-HCV activity of 6-substituted 7-(het)aryl-7-deazapurine ribonucleosides” (J Med Chem, 2014)
